High-throughput results: PubChem BioAssay, several laboratories
The list is not random: actives were taken first. Their share in the collection is about 0.97%.
JMJD2C inh – inhibitors of GASC-1 histone demethylase, primary screen, biochemical, fluorescence, DELFIA europium; AID 2099, 2009; inhibition, % at 2.35 µM; Lysine-specific demethylase 4C (Homo sapiens), Q9H3R0; GST-JMJD2C(1-420) H3K9me3 demethylation; actives 0.069% (n = 330,000);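 active = more than half of a compound's replicate wells show inhibition beyond 50%, single wells judged on their own value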;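 also: signal counts dimethyl H3K9 product captured on neutravidin plate; 0% = median of DMSO wells and 100% = 0.3 times that DMSO median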
Target sequence (Q9H3R0 1-420 limits assumed): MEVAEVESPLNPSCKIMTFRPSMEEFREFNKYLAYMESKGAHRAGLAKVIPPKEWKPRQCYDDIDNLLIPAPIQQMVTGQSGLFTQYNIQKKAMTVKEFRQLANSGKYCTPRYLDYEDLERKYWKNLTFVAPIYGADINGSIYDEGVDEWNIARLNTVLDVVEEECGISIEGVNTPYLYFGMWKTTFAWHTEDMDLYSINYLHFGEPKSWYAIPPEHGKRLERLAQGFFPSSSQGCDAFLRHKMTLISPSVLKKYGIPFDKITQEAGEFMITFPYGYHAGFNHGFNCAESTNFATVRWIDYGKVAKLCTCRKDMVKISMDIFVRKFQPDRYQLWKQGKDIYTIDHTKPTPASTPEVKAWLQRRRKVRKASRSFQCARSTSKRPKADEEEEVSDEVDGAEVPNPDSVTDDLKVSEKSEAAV
UCH37 DUB inh – inhibitors of human UCH37 deubiquitinase, primary screen, biochemical, Ub-AMC cleavage, fluorescence; Ubiquitin carboxyl-terminal hydrolase isozyme L5 (Homo sapiens), Q9Y5K5; purified proteasome/UCH37; inhibition, % (test concentration not listed); actives 0.33% (n = 330,000);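 active = mean inhibition over replicate wells above about 20%, limit read from the data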;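 also: 0% = compound-free wells with enzyme and 100% = wells lacking proteasome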
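System: Proteasome-associated human UCH37 deubiquitinase; Input: 0.15 nM proteasome in added enzyme buffer; Also added: Ub-AMC substrate from 1 µM stock; Incubation: 30 min compound-proteasome preincubation then 25 min substrate reaction, room temperature; Detection: fluorescence, ex 355 nm, em 460 nm; Read-out: % inhibition of Ub-AMC cleavage fluorescence; Benchmarks: no-proteasome and no-compound wells.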
A3A deaminase – APOBEC3A ssDNA deaminase inhibitors, primary screen, selectivity assay for APOBEC3G inhibitor project, biochemical, FAM/TAMRA oligo cleavage fluorescence; DNA dC->dU-editing enzyme APOBEC-3A (Homo sapiens), P31941; recombinant A3A, FAM/TAMRA ssDNA deamination fluorescence; inhibition, % at 20 µM; actives 0.41% (n = 330,000); AID 493011, 2011;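 active = at least 40% inhibition at 20 µM here, with at most 30% in a related deaminase screen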;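 also: plate controls were A3A with DMSO for no effect and wells lacking A3A enzyme for full effect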
Target sequence (P31941 whole entry, looked up): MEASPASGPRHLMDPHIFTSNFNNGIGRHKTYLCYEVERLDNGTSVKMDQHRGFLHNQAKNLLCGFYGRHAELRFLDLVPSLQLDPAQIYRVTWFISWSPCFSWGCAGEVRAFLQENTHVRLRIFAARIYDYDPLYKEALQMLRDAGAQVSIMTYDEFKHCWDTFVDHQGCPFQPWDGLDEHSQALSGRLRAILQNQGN
APOBEC3G inh – APOBEC3G DNA deaminase inhibitors, primary screen, biochemical, fluorescence, single-stranded DNA substrate, uHTS; DNA dC->dU-editing enzyme APOBEC-3G (Homo sapiens), Q9HC16; recombinant A3G, ssDNA deamination FAM/TAMRA fluorescence; inhibition, % at 20 µM; actives 0.28% (n = 330,000); AID 493012, 2011;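 active = inhibition of at least 40% at 20 µM, with no more than 30% in the related APOBEC3A deaminase screen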;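 also: plate controls were DMSO wells with A3G for no effect and wells lacking A3G enzyme for full effect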
A3G conf – APOBEC3G deaminase inhibitor retest, confirmation, biochemical, fluorescence, single-stranded DNA substrate, single concentration; shares compounds with APOBEC3G inh; recombinant A3G ssDNA deaminase, UDG/FAM-TAMRA fluorescence; inhibition, % at 20 µM; actives 72% (n = 890);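 active = inhibition reaching a set limit in any replicate at 20 µM, the limit being 80% of the first screen's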
UDG A3G counter – E. coli UDG inhibitors, confirmation, counter-screen for APOBEC3G inhibitor project, biochemical, single concentration, fluorescence, FAM/TAMRA oligo. shares compounds with APOBEC3G inh. UDG counterscreen. inhibition, % at 20 µM. 710 tested, under 10 active. AID 504715, 2011;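 active = compounds giving 40% or more inhibition at 20 µM in any one of the three replicates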;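 also: plate controls were DMSO wells with UDG and oligo for no effect and DMSO wells lacking both for full effect; inhibitors lower the FAM signal released by uracil excision and alkaline cleavage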
* = called active by the depositor; nt = not tested or not shown.

SMILES	JMJD2C inh	UCH37 DUB inh	A3A deaminase	APOBEC3G inh	A3G conf	UDG A3G counter
Cc1cc(C(=O)ON=C(N)c2ccc(C(C)(C)C)cc2)no1	nt	3	nt	nt	nt	nt
CCOc1ccc(N(C)c2ccc(/C=C3/SC(=S)NC3=O)cc2)cc1	-2	nt	0	-8	nt	nt
O=C(O)c1ncc(Cl)c(Cl)c1Cl	-13	4	-4	-4	nt	nt
Cc1nc2ccc(Nc3nc4cc(S(=O)(=O)N5CCOCC5)ccc4o3)cc2s1	-12	5	7	56*	47*	3
CCn1c(/C=C/Nc2ccccc2)[n+](CC)c2cc(Cl)c(Cl)cc21	-1	12	30	7	nt	nt
Cn1c(CSc2nc3ccccc3s2)n[nH]c1=S	-12	5	6	48*	58*	-3
C=CCn1c(-c2sc3nc(C)cc(C)c3c2N)n[nH]c1=S	10	-40	-4	49*	77*	-5
CC(C)CN(C(=O)CCc1ccccc1Cl)c1c(N)n(Cc2ccccc2)c(=O)[nH]c1=O	-6	3	4	-9	nt	nt
CC1(C)Cc2c(ccc3ccccc23)C(c2cc3ccccc3oc2=O)=N1	-2	3	-3	-11	nt	nt
COc1cc([N+](=O)[O-])ccc1-c1ccc(/C=N\n2cnnc2)o1	0	nt	-3	-6	nt	nt
CC1(C(O)(C#CC[N+]2(C)CCCCC2)c2ccccc2)CCCC1 (stereo not given)	3	2	82	34	nt	nt
CCCCn1c(-c2nn(C)c(C)c2Cl)n[nH]c1=S	2	2	-4	40*	78*	-5
O=c1cc(-c2ccccc2)oc2cc(O)c(O)c(O)c12	nt	9	25	13	nt	nt
COc1ccc(-c2n[nH]c(=S)n2N=Cc2cccn2C)cc1	nt	6	nt	nt	nt	nt
COc1cc(OC)c(C=NN2CCN(c3ccccc3OC)CC2)c(OC)c1	nt	1	nt	nt	nt	nt
Nc1n[nH]c(=S)n1-c1ccc(Cl)cc1	0	1	-2	52*	63*	0
Cc1cc(F)ccc1S(=O)(=O)Nc1ncnc2sc3c(c12)CCC3	-1	-1	-1	51*	-4	2
CCn1c(/C=C/c2ccccc2)nc2ccccc21	2	-274	3	-5	nt	nt
CCN(CC)c1ccc(NC(=O)c2cccc(C)c2)cc1S(=O)(=O)Nc1ccccc1OC	4	4	4	49*	54*	3
CC(=O)OCCn1c2nc(=O)[nH]c(=O)c-2nc2cc(C)c(C)cc21	-6	14	-33	7	nt	nt
O=c1c(O)c(-c2cc(O)c(O)c(O)c2)oc2cc(O)cc(O)c12	nt	6	21	41*	73*	2
N#Cc1c(-c2ccncc2)c2c([nH]c1=S)CCCC2	15	-8	-5	46*	85*	-2
O=C(NN=Cc1ccc(F)cc1)c1ccc(Br)cc1	nt	4	nt	nt	nt	nt
CCc1ccc(-n2c(=O)c3ccccc3n3c(=S)[nH]nc23)cc1	-14	-1	-5	61*	76*	-3
CCCCOc1ccc(C=NNc2cc(N3CCOCC3)nc(C)n2)cc1	nt	3	nt	nt	nt	nt
SMILES	JMJD2C inh	UCH37 DUB inh	A3A deaminase	APOBEC3G inh	A3G conf	UDG A3G counter
CC1(C)CC(NNCCC#N)=CC(=[N+]2CCCC2)C1	-1	0	17	2	nt	nt
Cc1ccc(C(=O)CSc2nc3cc(S(=O)(=O)N4CCOCC4)ccc3o2)cc1	-9	1	-9	-6	nt	nt
CC(=NNC(=O)c1ccc(C)s1)c1cccc(NC(=O)c2ccoc2C)c1	nt	8	nt	nt	nt	nt
O=c1[nH]c2ccc(S(=O)(=O)N3CCCCC3)cc2[nH]c1=O	-8	2	0	-1	nt	nt
CCOC(=O)Cn1c2c(c(=N)c3c1CCC3)CCCC2	3	1	-3	-6	nt	nt
C=C(C)C(=O)Nc1cccc(C2=NOC3(C2)C[C@H](C(N)=O)N(C(=O)COc2ccc(Cl)cc2)C3)c1 (stereo not given in full)	-3	2	23	88*	91*	-3
CC(=NNC(=O)CCCNc1ccc(C)cc1)c1ccccn1	nt	5	nt	nt	nt	nt
Cc1ccc(N=Nc2c(=O)[nH]n3c(C)cc(C)nc23)cc1	3	8	-5	7	nt	nt
Cn1c(O)c(/C=N/Nc2ccccc2)c(=O)n(C)c1=O	19	4	-1	20	nt	nt
CCOC(=O)c1c2c3c(cccc3[nH]c1=O)C(=O)c1ccccc1-2	-10	0	-3	53*	1	-2
CC(CC(=O)Nc1ccc2c(c1)OCCO2)=NNC(=O)COc1ccc(C)cc1Br	nt	3	nt	nt	nt	nt
Clc1nnc(NN=Cc2ccccc2)c2ccccc12	nt	3	nt	nt	nt	nt
O=C(CCn1cnc2ccccc21)NN=C/C=C/c1ccccc1	nt	4	nt	nt	nt	nt
CCOC(=O)c1c2c3c(cccc3n(C)c1=O)C(=O)c1ccccc1-2	2	nt	-1	55*	-1	-3
O=C(NCc1cccnc1)C(=O)NCC(c1ccco1)N1CCN(c2ccc(F)cc2)CC1 (stereo not given)	-2	2	-2	42*	-10	-2
S=c1[nH]nc(NCCCN2CCOCC2)s1	-7	3	-4	44*	47*	-37
COC(=O)N1CCc2c(sc(NC(=O)C3COc4ccccc4O3)c2C(N)=O)C1 (stereo not given)	0	-2	2	50*	21*	-4
CCOC(=O)N1CCN(c2ccnc3cc(Cl)ccc23)CC1	33	-12	-1	58*	-59	-3
C=C(C)C(=O)Nc1cccc(C2=NOC3(C2)C[C@H](C(N)=O)N(C(=O)c2ccccc2)C3)c1 (stereo not given in full)	-16	0	10	63*	65*	3
CCOc1ccc(C(=S)NC2CCCCC2)cc1OCC	5	6	-1	56*	49*	-1
Cc1csc(NC(=O)CN(C)S(=O)(=O)c2cccc3cccnc23)n1	-6	10	0	-6	nt	nt
Nc1nc(O)c(N=Nc2ccc(S(N)(=O)=O)cc2)c(=O)[nH]1	2	6	2	8	nt	nt
Cc1ccc(NC(=O)CSc2nc3[nH]ncc3c(=O)[nH]2)cc1	8	7	2	52*	2	nt
O=C(CN1CCN(c2ccc(O)cc2)CC1)Nc1ccc(SC(F)F)cc1	-4	3	3	43*	6	nt
COc1ccc(OC)c2c1C(=O)c1ccccc1C2=O	10	5	-4	56*	-11	-2
CCn1c(C)nc2cc(C(=O)NN=C(C)c3ccc(OC)cc3O)ccc21	nt	1	nt	nt	nt	nt
c1csc(-c2nn3c(Cn4cnc5ccccc54)nnc3s2)c1	7	-1	5	53*	38*	-4
O=C(NN=Cc1cc([N+](=O)[O-])ccc1O)c1c[nH]c2ccccc12	nt	5	nt	nt	nt	nt
COc1ccc(OCc2nnc(SCC(=O)N(C)Cc3ccccc3)n2N)cc1	11	-1	3	47*	41*	-4
Nn1c(SCC(=O)Nc2cccnc2Cl)nnc1-c1ccccc1	nt	1	1	46*	63*	-2
